HSV augment – increases HSV replication in cells; HSV replication augmentation in cells, fold increase; maximum fold increase; 220,000 tested, 0.005% active; in the data active means maximum fold increase above about 1.5; inconclusive means no clear call, values can overlap the other calls; tested in PC3 cells
Cl transport mod – modulators of human KCC2 chloride dependent transport; B-score of Tl+ flux slope (higher = more flux/activation; lower = inhibition) at 10 µM; KCC2 cells, thallium flux FluoZin-2 fluorescence; 190,000 tested, 2.2% active; Q9H2X9;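 active means thallium flux slope and its plate-corrected score both differing from the plate sample mean at a set confidence after two filtering rounds, in either direction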;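 further: slope of fluorescence scaled to starting intensity during 10 to 20 s after thallium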
Target sequence (Q9H2X9 whole entry, looked up): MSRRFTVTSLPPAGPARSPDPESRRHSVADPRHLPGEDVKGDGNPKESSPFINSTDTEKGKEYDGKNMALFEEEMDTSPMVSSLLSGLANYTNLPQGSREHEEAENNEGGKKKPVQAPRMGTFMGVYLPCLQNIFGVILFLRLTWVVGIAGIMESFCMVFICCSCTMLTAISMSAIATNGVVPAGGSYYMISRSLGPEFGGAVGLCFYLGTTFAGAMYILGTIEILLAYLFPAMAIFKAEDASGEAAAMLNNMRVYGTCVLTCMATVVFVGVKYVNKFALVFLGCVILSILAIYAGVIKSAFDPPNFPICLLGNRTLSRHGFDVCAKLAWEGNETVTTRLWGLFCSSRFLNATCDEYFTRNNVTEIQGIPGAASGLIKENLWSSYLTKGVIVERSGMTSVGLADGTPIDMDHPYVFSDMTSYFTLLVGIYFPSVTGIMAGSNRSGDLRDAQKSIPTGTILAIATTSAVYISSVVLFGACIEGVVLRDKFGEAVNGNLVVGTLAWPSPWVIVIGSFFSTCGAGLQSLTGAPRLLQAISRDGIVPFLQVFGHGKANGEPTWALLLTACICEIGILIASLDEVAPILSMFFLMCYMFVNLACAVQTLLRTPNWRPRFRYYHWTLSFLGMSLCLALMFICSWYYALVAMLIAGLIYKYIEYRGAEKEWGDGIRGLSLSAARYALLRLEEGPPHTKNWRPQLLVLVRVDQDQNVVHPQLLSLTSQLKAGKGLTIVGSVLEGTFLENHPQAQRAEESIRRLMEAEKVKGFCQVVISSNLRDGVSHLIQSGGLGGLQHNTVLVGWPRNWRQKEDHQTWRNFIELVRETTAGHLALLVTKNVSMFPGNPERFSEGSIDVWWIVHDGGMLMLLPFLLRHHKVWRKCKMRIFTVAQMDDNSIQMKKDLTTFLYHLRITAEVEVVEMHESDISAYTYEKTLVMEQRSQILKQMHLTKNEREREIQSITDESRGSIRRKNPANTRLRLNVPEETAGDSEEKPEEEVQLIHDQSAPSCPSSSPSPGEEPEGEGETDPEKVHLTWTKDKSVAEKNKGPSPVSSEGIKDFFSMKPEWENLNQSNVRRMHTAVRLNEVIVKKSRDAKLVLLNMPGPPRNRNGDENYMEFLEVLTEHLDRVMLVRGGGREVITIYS
STAT1 act – increases IFN-gamma driven STAT1 reporter signal | 200,000 tested, 2.6% active | activation (% of control), % at 5.5 µM | NIH 3T3 STAT1-luciferase reporter, luminescence; 100% = IFN-gamma alone, no compound;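 active means activation above the screen-wide mean activation plus 3 SD, cut at about 130% in these data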
STAT1 blocker – reduces IFN-gamma driven STAT1 reporter signal; NIH 3T3 STAT1-luciferase reporter, luminescence; inhibition, % at 5.5 µM; 200,000 tested, 0.35% active; AID 920;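 active means inhibition above a set limit, the mean inhibition across all tested compounds plus 3 SD, cut at about 34% in these data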
STAT3 blocker – STAT3 signaling inhibition; U3A cells, IL-6 STAT3-luciferase reporter, luminescence; host cell line lacks STAT1; inhibition, % at 5.5 µM; 190,000 tested, 0.89% active;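 active means inhibition above the mean inhibition across all screened compounds plus 3 SD, cut at about 44% in these data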
STAT3 activator – activators of IL-6 induced STAT3 signaling; U3A cells, IL-6 STAT3-luciferase reporter, luminescence; 100% = signal with IL-6 EC80 alone; 190,000 tested, 0.91% active; activation (% of control), % at 5.6 µM; AID 871;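 active means activation above the screen-wide mean of compound activation plus 3 SD, cut at about 130% in these data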
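Material: STAT3-luciferase reporter U3A cells; Probe or stimulus: IL-6 (33 ng/mL); Incubation: compound pre-incubation 1 h before IL-6, then 6 h stimulation at 37 °C; Technique: luminescence from STAT3-driven luciferase reporter; Evaluation: % activation versus median of IL-6-stimulated wells; Controls: IL-6-only high control.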
KCC2 sec1 – KCC2 (human) modulation, secondary assay; shares compounds with Cl transport mod; HEK293-KCC2, thallium flux, FluoZin2 fluorescence; active compounds read high; normalised thallium flux (F/F0 slope) at 10 µM; 3,700 tested, 15% active;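 active means thallium flux slope above the same plate's solvent-only control mean plus 3 SD; inconclusive means the two replicate wells disagree; inactive means no significant difference from solvent-only control wells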
KCC2 bumet counter – bumetanide-insensitive thallium flux in KCC2 cells with ouabain, counter-screen. shares compounds with Cl transport mod. HEK293-KCC2 + bumetanide/ouabain, thallium flux FluoZin2; active compounds read high. normalized thallium flux at 10 µM. 3,700 tested, 49% active;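 active means thallium entry rate above the same plate's blocked-transporter control wells by more than 3 SD; inconclusive means the two repeat wells disagree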;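 further: raw slope of fluorescence over initial fluorescence between 10 and 20 s after thallium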
KCC2 secondary2 – confirmation of human KCC2 transport modulators. shares compounds with Cl transport mod. normalized thallium flux at 10 µM. HEK293-KCC2, thallium flux FluoZin2 fluorescence; actives lie on both sides; F/F0 rise rate, 10–20 s post-thallium. 3,700 tested, 23% active;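 active means thallium flux slope more than 3 SD above or below the plate's solvent-only control mean, mostly below; inconclusive means the two repeat wells disagreed; inactive means no significant shift from solvent-only controls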
HEK293 Tl flux – acts in parental HEK cells, KCC2 counter-screen | 3,700 tested, 46% active | HEK293 parental cells, thallium flux FluoZin2, ouabain; baseline-ratio fluorescence slope, 10–20 s after thallium | thallium flux rate (normalised fluorescence) at 10 µM | shares compounds with Cl transport mod;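 active means thallium flux rate significantly above the same plate's solvent-only control wells, beyond their mean plus 3 SD; inconclusive means the two replicate wells gave conflicting results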
KCC2 retest ouab – modulates human KCC2 on retest with ouabain; shares compounds with Cl transport mod; HEK293-KCC2, thallium flux FluoZin2 fluorescence; bidirectional: low = inhibitor, high = activator; raw Tl+ flux slope (below DMSO = inhibition, above = activation) at 10 µM; 3,700 tested, 48% active;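 active means thallium flux slope beyond 3 SD from same-plate DMSO control mean in most replicates, usually higher, sometimes lower; inconclusive means repeat tests gave conflicting results; inactive means no significant difference from controls in most replicates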;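 further: slope of initial-normalized fluorescence between seconds 10 and 20 after thallium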
HEK counter2 – parental HEK flux effect, counter-screen 2; 3,700 tested, 33% active; HEK293 parental, thallium flux FluoZin-2 fluorescence slope; thallium flux slope at 10 µM; AID 1718; shares compounds with Cl transport mod;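 active means thallium flux slope above the same plate's solvent-control mean plus 3 SD in both duplicate wells; inconclusive means duplicate wells that disagreed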;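 further: run without ouabain in cells lacking the KCC2 cotransporter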
Of the large screens only hits and unclear results are named; the others gave an inactive call (follow-up assays come after a bar, where shown). Compounds with a hit are over-represented: about 5.5% of the library has one in this group of screens.

O=C(CSc1nnnn1Cc1ccccc1)c1ccccc1	Cl transport mod -3.24 | KCC2 sec1 inactive | KCC2 bumet counter inactive | KCC2 secondary2 inactive | HEK293 Tl flux inactive | KCC2 retest ouab inconclusive | HEK counter2 inactive
O=C(c1cc2c(s1)-c1ccccc1S(=O)(=O)C2)N1CCN(Cc2ccccc2)CC1	none (no result: HSV augment) | KCC2 sec1 inactive | KCC2 bumet counter inactive | KCC2 secondary2 inactive | HEK293 Tl flux inactive | KCC2 retest ouab inconclusive | HEK counter2 inactive
CC(=O)Nc1cccc(-c2csc(N)n2)c1	none
CC(C)(C)OC(=O)[C@H](Cc1ccccc1)NC(=O)c1nc[nH]c1C(=O)N[C@@H](Cc1ccccc1)C(=O)OC(C)(C)C	Cl transport mod 3.4 (no result: STAT1 act, STAT1 blocker, STAT3 blocker, STAT3 activator) | KCC2 sec1 inactive | KCC2 bumet counter inactive | KCC2 secondary2 inactive | HEK293 Tl flux inactive | KCC2 retest ouab inactive | HEK counter2 inactive
CCN(CC)c1ccc2cc(-c3nnc(-c4ccc(Br)cc4)o3)c(=O)oc2c1	none (no result: HSV augment)
O=C(/C=C/c1ccccc1)Nc1scc(-c2ccccc2)c1C(=O)O	Cl transport mod -7.05 | KCC2 sec1 inactive | KCC2 bumet counter inconclusive | KCC2 secondary2 0.0265 | HEK293 Tl flux inactive | KCC2 retest ouab 0.0135 | HEK counter2 inactive
CCOc1ccccc1N1CCN(CC(O)COc2ccc3c(C)cc(=O)oc3c2)CC1 (centres undefined)	Cl transport mod 6.25 | KCC2 sec1 inactive | KCC2 bumet counter inactive | KCC2 secondary2 inactive | HEK293 Tl flux inactive | KCC2 retest ouab inactive | HEK counter2 inactive
Cc1ccc(C(=O)O)cc1-c1ccc(/C=C2/NC(=O)N(c3ccccc3)C2=O)o1	Cl transport mod -4.64 | KCC2 sec1 inactive | KCC2 bumet counter inactive | KCC2 secondary2 0.0221 | HEK293 Tl flux inactive | KCC2 retest ouab 0.0136 | HEK counter2 inactive
O=C(NNS(=O)(=O)c1ccc2ccccc2c1)C1CCN(Cc2ccccc2)CC1	none (no result: HSV augment, Cl transport mod) | KCC2 sec1 inactive | KCC2 bumet counter inactive | KCC2 secondary2 inactive | HEK293 Tl flux inactive | KCC2 retest ouab inconclusive | HEK counter2 inactive
CC(=O)Cc1nsc(NC(=O)c2cn(-c3ccccc3)nc2-c2ccc(Br)cc2)n1	none
CCOc1cc(/C=C2\N=C(SC)SC2=O)cc([N+](=O)[O-])c1OC(C)=O	none (no result: HSV augment, Cl transport mod) | KCC2 sec1 inconclusive | KCC2 bumet counter 0.0056 | KCC2 secondary2 inconclusive | HEK293 Tl flux inactive | KCC2 retest ouab inactive | HEK counter2 inactive
O=C(Oc1c(Cl)cc(Cl)c2cccnc12)c1ccco1	none (no result: Cl transport mod)
O=C(CCOc1ccccc1)Nc1cccc([N+](=O)[O-])c1	none
O=c1c2ccccc2cnn1-c1ccc(Cl)nn1	none
COc1ccc(Cl)cc1NC(=O)c1cnc2sccn2c1=O	none
COc1cc(/C=N/N(C)c2ccccc2)ccc1O	Cl transport mod -4.13, STAT1 act 140.3 | KCC2 sec1 inactive | KCC2 bumet counter inactive | KCC2 secondary2 0.0247 | HEK293 Tl flux inactive | KCC2 retest ouab inconclusive | HEK counter2 inactive
Cc1nn(-c2ccccc2)c(Cl)c1/C=C1\SC(=S)N(CCCCCC(=O)O)C1=O	none (no result: STAT1 act, STAT1 blocker, STAT3 blocker, STAT3 activator)
Cc1[nH]n(C(N)=S)c(=O)c1N=Nc1ccc(S(=O)(=O)N2CCCC2)cc1	none
C=C(C)CNC(=S)N/N=C/c1c(F)cccc1F	Cl transport mod 15.8 | KCC2 sec1 0.0204 | KCC2 bumet counter 0.0479 | KCC2 secondary2 inconclusive | HEK293 Tl flux 0.0229 | KCC2 retest ouab 0.0303 | HEK counter2 0.025
O=C(NCCc1ccccn1)C1CCN(S(=O)(=O)c2ccc3ccccc3c2)CC1	none
CC(C)c1csc(CN2CCC(CO)(Cc3cccc(F)c3)CC2)n1	none
O=C(CCN1C(=O)c2ccccc2S1(=O)=O)Nc1nc2c(s1)CCCC2	Cl transport mod -3.78 | KCC2 sec1 inactive | KCC2 bumet counter inactive | KCC2 secondary2 inactive | HEK293 Tl flux inactive | KCC2 retest ouab 0.0152 | HEK counter2 inactive
O=C(Nc1nnc(C2=COCCO2)o1)c1ccc(Cl)cc1	Cl transport mod 8.5 | KCC2 sec1 inconclusive | KCC2 bumet counter 0.026 | KCC2 secondary2 inactive | HEK293 Tl flux 0.021 | KCC2 retest ouab 0.032 | HEK counter2 inconclusive
Nc1nn(-c2ccccc2)c(N)c1N=Nc1cccc(F)c1	none (no result: STAT1 act, STAT1 blocker, STAT3 blocker, STAT3 activator)
CC(=O)c1c(C)nn(C(=O)c2cccs2)c1C	none
NNC(=O)c1ccc(COc2ccccc2)cc1	none
Cc1cc(-c2ccccc2)c(C#N)c(=S)[nH]1	Cl transport mod 6.9 | KCC2 sec1 0.017 | KCC2 bumet counter 0.028 | KCC2 secondary2 inactive | HEK293 Tl flux 0.016 | KCC2 retest ouab inactive | HEK counter2 0.012
CN1C(=O)/C(=C/c2ccccc2OCc2ccccc2)NC1=S	Cl transport mod 9.7 | KCC2 sec1 inactive | KCC2 bumet counter 0.0129 | KCC2 secondary2 inactive | HEK293 Tl flux 0.00983 | KCC2 retest ouab inconclusive | HEK counter2 inactive
O=C(NCC1COc2ccccc2O1)c1ccccc1 (centres undefined)	none
Cc1ccccc1Nc1nnc(SCc2cc(=O)n3ccsc3n2)s1	Cl transport mod -4.9 | KCC2 sec1 inactive | KCC2 bumet counter inactive | KCC2 secondary2 inactive | HEK293 Tl flux inactive | KCC2 retest ouab inconclusive | HEK counter2 inactive
O=C(CSc1nnnn1-c1ccccc1)CSc1nnnn1-c1ccccc1	none (no result: Cl transport mod) | KCC2 sec1 inactive | KCC2 bumet counter inactive | KCC2 secondary2 inactive | HEK293 Tl flux inconclusive | KCC2 retest ouab 0.0257 | HEK counter2 inactive
COn1cnnc1-c1ccccc1	none (no result: Cl transport mod) | KCC2 sec1 inactive | KCC2 bumet counter inactive | KCC2 secondary2 inactive | HEK293 Tl flux inactive | KCC2 retest ouab inactive | HEK counter2 inactive
Cc1ccc(C(=O)Nc2cc([N+](=O)[O-])ccc2F)s1	none
CCCCCn1c(N2CCC(Cc3ccccc3)CC2)nc2c1c(=O)[nH]c(=O)n2C	Cl transport mod -5.48 | KCC2 sec1 inactive | KCC2 bumet counter inactive | KCC2 secondary2 inactive | HEK293 Tl flux inactive | KCC2 retest ouab inactive | HEK counter2 inactive

Assay outcomes (PubChem BioAssay)
